Measurements: article PMC8343189 (Acta Pharmaceutica Sinica. B, 2020)

Legend:
[1] = target: T1, ANO1 (Homo sapiens, UniProt Q5XXA6, DEL476-501); assay: ANO1 whole-cell patch clamp in ANO1-overexpressing FRT cells; assay type: cell-based; details: 30 μmol/L, ANO1 activated by 1 μmol/L intracellular Ca^2+
T1 sequence (Q5XXA6 with tags, fused parts or gaps isoform Q5XXA6-5 DEL539-564): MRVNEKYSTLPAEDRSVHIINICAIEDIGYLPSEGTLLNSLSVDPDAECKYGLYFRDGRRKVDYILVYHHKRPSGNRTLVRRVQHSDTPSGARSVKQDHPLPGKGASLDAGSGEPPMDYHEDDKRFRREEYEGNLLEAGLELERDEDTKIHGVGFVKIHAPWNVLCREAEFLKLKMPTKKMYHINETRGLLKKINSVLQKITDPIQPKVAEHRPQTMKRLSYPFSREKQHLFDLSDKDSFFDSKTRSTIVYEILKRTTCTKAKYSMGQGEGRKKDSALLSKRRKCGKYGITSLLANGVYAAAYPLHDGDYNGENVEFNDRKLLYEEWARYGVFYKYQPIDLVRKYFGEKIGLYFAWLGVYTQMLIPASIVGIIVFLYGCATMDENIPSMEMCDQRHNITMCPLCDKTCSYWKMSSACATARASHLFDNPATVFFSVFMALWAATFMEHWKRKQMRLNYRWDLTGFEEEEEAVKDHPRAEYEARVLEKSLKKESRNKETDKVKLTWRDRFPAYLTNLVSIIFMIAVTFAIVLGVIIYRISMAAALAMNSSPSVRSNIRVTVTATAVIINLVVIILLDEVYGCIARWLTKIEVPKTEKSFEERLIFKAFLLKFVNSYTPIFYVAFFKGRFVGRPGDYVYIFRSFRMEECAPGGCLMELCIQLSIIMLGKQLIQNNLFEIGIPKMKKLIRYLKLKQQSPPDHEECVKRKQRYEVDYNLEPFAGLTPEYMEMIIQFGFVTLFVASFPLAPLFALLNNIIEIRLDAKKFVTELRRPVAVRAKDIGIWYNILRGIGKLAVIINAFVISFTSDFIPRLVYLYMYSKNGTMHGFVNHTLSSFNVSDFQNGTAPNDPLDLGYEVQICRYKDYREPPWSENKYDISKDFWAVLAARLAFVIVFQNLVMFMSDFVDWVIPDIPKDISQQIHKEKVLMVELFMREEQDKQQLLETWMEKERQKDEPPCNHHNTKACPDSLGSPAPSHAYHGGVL

[2] = system: intracellular Ca^2+ concentration; assay: Intracellular Ca^2+ fluorescence; assay type: cell-based; details: 30 μmol/L compound, 200 μmol/L ATP, Cal520, control 2.3 folds
[3] = system: C57BL/6 male mice; assay: Acute toxicity in mice, i.g.; assay type: in vivo
In short: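 Male C57BL/6 mice, 6–8 weeks, 18–22 g, 7 per group, received a single intragastric dose of 1000 mg/kg. Vehicle was 5% DMSO + 10% […] + 85% saline (v/v), adjusted to pH 8.0 with NaOH. Survival was monitored daily for 3 days.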

[4] = target: T1, ANO1; assay: YFP fluorescence quenching assay in ANO1-overexpressing FRT cell line; assay type: cell-based
[5] = Stability under different pH conditions; assay type: physicochemical; details: 37 °C, 100 μmol/L, mean ± SD, n = 3
In short: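 Test compound diluted to 100 μmol/L in phosphate buffers at pH 1.0, 4.0, 6.8, 7.4 and 9.0 and held in a 37 °C water bath. HPLC−UV peak area measured at 0, 2 and 5 h; residual expressed relative to the 0 h peak area.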

[6] = system: MDCK cells; assay: MDCK cells permeability; assay type: in vitro ADME, canine; details: oral bioavailability prediction from MDCK permeability
In short: (§1)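 Transwell with a resistance-stable MDCK monolayer; compound added to the upper chamber, HBSS in the lower chamber. Incubated 120 min at 37 °C, 5% CO2. Lower-chamber concentration measured by LC−MS. Papp derived from amount transported per time, membrane area and initial upper-chamber concentration. Mean ± SD, n = 3.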

[7] = MDCK cells permeability; assay type: in vitro ADME, canine; details: dog, MDCK
In short: as §1

[8] = system: CHO cells; assay: SRB proliferative cytotoxicity in CHO cells; assay type: cell-based, Chinese Hamster; details: 1 and 3 μmol/L, 72 h
In short: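 CHO cells in DMEM with 10% FBS, seeded overnight, then exposed to test compound or DMSO vehicle for 72 h. Cells fixed with 10% TCA for 1 h at 4 °C and stained with 0.4% SRB in 1% acetic acid for 15 min in the dark. Washed with acetic acid, dye dissolved in 10 mmol/L Tris-base, absorbance read at 540 nm. n = 3, mean ± SEM, t-test vs DMSO control.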

[9] = system: SD rats; assay: Chronic constriction injury model; assay type: in vivo; details: 40 mg/kg i.g., rat CCI, Electronic Von Frey, vehicle 11.5
[10] = target: T2, ANO2 (Homo sapiens, UniProt Q9NQ90); assay: ANO2 whole-cell patch clamp in HEK293 cells transiently expressing ANO2; assay type: cell-based; details: 30 μmol/L
T2 sequence (Q9NQ90 1-998): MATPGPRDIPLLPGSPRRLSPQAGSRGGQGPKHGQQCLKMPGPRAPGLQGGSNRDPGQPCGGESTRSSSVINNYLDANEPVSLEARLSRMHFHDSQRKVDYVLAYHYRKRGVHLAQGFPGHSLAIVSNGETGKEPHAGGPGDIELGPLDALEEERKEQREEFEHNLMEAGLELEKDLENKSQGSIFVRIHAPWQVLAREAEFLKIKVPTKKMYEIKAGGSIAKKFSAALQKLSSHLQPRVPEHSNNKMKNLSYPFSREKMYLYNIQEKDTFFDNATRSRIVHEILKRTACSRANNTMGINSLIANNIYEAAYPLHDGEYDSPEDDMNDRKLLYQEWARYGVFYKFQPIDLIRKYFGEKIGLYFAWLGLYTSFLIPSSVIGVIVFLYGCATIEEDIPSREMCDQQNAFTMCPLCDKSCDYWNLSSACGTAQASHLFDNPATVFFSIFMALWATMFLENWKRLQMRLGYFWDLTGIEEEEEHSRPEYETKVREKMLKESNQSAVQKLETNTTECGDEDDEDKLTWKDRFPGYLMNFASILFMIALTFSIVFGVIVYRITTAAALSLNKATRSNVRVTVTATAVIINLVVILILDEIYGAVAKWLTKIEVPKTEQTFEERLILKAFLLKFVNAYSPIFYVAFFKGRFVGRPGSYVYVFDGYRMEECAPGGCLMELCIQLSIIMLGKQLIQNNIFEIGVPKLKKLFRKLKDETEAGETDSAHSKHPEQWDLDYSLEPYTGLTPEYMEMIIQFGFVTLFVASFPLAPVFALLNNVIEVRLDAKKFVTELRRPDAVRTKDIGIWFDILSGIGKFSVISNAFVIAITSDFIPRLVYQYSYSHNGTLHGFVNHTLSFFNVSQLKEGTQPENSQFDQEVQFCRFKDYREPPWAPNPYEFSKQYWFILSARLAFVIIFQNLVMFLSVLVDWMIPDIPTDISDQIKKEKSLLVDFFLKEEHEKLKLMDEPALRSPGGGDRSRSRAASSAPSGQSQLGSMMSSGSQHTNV
In short: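 HEK293 cells transiently transfected with the ANO2 gene; whole-cell patch clamp at room temperature, pipette solution at pCa2+ 6.0. Cells held at −40 mV, stepped from […] in +20 mV increments for 500 ms, then repolarized to −80 mV for 250 ms, every 15 s. Currents recorded before and after 30 μmol/L test compound; an ANO1-selective inhibitor and a pan-inhibitor served as controls.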

[11] = system: SD rats; assay: Formalin test on rat; assay type: in vivo
In short: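 30 min later, 50 μL 5% formalin injected into the left paw; controls received saline. Foot lifts counted over phase 1 (0–10 min) and phase 2 (10–60 min). Mean ± SD; ANOVA vs vehicle.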

For `O=C(O)c1c(-c2ccc(Cl)cc2)csc1NC(=O)c1cccc2ccccc12` [Compound 42, 2-(1-Naphthamido)-4-(4-chlorophenyl) thiophene-3-carboxylic acid], the CaCC current [1] was “significantly suppressed the CaCC current”, the “maximum relative fluorescence units (RFU) vs initial value (Ca^2+ influx)” value [2] was 1.9 folds and the “survival and acute toxic response” value ([3]; 1000 mg/kg i.g., 72 h, C57BL/6 male mice) was “All mice survived and no intense acute toxic response”. For the same compound, the safe dose ([3]; i.g. administration, mice) was ≤ 1000 mg/kg, the IC50 [4] was 790 nM and the “5 h residual compound under different pH (%) pH 1.0” value ([5]; pH 1.0, 5 h) was 99.0 ± 4.6%. The “5 h residual compound under different pH (%) pH 4.0” value ([5]; pH 4.0, 5 h) was 99.4 ± 4.4%, the “5 h residual compound under different pH (%) pH 6.8” value ([5]; pH 6.8, 5 h) was 99.2 ± 4.9% and the “5 h residual compound under different pH (%) pH 7.4” value ([5]; pH 7.4, 5 h) was 99.4 ± 3.5%. The “5 h residual compound under different pH (%) pH 9.0” value ([5]; pH 9.0, 5 h) was 99.5 ± 0.9%, the “F prediction (%)” value [6] was >70% and the Papp at 120 min [7] was 13.8 ×10⁻⁶ cm/s. The “effect on CHO cell proliferation” value [8] was “weak effect”, the “PTI, pain threshold rate change (%) of 1 h compared to 0 h” value [9] was 45.2% and the “effect on ANO2 induced CaCC current” value ([10]; HEK293 cells expressing ANO2) was “little effect”. The ANO1/ANO2 selectivity ([10]; compared with Ani9 and CaCCinh-A01) was “slightly weaker than that of Ani9 but much higher than that of CaCCinh-A01”, the “analgesic effect in phase 2 compared with vehicle” value ([11]; 80 mg/kg i.g., phase 2) was “significant analgesic effect” and the “number of foot lifts, phase 2” value ([11]; 80 mg/kg i.g., phase 2, vehicle 121 foot lifts) was 70 foot lifts. The “effect on number of foot lifts, phase 1” value ([11]; i.g., compared with the vehicle group, phase 1) was “not phase 1”.
